Counter-ions that a name gives are not always drawn.
How the values were obtained:
xenograft = xenograft mice model; preliminary studies; cited from earlier work
[1] = system: several cancer cell lines, such as lung, breast, ovarian, colon, prostate cancer, leukemia, lymphoma and osteosarcoma; conditions: according to the data in vitro; cited from earlier work
[2] = Stability tests of puquitinib in human plasma QC samples; assay type: physicochemical; conditions: in words
How it was run: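 Plasma QC samples (3.00, 250.00, 400.00 ng/mL) were tested three ways: extracted samples at room temperature for about 72 h; three freeze (−80 °C) and thaw (room temperature) cycles within a month, analysed in triplicate; and storage at −80 °C for 1 month. Quantified by HPLC–MS/MS against same-day calibration; accuracy given as RE%.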

stability during short-term, freeze and thaw and long-term tests [2]: good stability
Structure (SMILES): c1cnc2ccc(Nc3nc(NC4CC4)c4nc[nH]c4n3)cc2c1 [puquitinib, Puquitinib mesylate]
antitumor efficacy (xenograft): clear antitumor efficacy | IC50 [1]: 500 to 2000 nM

— publication PMC6133078 (European Journal of Drug Metabolism and Pharmacokinetics, 2018)
